In ChEMBL document CHEMBL1154857, “Antimycobacterial flavonoids from the leaf extract of Galenia africana” (J Nat Prod, 2009):
Values after ≈ are worked out from the molar mass of the structure shown. Active and inactive are the calls of the source. The calls are words filed in the database; no cut-off is given here.

Columns and labels:
[1] = tested on: Mycobacterium tuberculosis; assay: Antitubercular activity against Mycobacterium tuberculosis H37Rv infected in human U937 cells by radiometric method; format: functional, U-937
U-937 = assay: Cytotoxicity against human U937 cells; format: cell-based
[2] = tested on: Mycobacterium tuberculosis; assay: Antitubercular activity against Mycobacterium tuberculosis H37Rv infected in human U937 cells at MBC by radiometric method; format: functional, U-937
[3] = target: Mycothione reductase (Mycobacterium tuberculosis) (UniProt P9WHH3); assay: Inhibition of Mycobacterium tuberculosis mycothiol disulfide reductase assessed as NADPH oxidation at 800 uM by Ellmans reagent method
Mycothione reductase (Mycobacterium tuberculosis), sequence (P9WHH3 whole entry): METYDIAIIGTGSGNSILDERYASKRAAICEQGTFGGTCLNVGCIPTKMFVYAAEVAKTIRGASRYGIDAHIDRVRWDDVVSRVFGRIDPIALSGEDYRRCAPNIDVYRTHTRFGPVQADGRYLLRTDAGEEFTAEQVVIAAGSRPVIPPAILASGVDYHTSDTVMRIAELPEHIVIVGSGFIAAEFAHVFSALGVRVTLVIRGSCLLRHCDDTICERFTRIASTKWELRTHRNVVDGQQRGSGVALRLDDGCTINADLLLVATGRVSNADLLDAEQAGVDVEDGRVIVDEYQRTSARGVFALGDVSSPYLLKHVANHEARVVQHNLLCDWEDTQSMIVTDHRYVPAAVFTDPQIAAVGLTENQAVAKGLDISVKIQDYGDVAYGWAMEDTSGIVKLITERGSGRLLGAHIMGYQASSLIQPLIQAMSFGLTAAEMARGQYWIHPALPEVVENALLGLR
Method in brief: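 M. tuberculosis mycothiol disulfide reductase (NADPH-dependent) used with the mycothiol analogue BnOMSH as substrate. Activity was followed as the increase in absorbance at […] from reduction of Ellman's reagent by the BnOMSH formed.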

[4] = tested on: Mycolicibacterium smegmatis; assay: Antibacterial activity against Mycobacterium smegmatis MC2 155 by microplate dilution method; format: functional; settings: str. MC2 155
Method in brief: (§1)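 M. smegmatis MC2 155 tested by microplate broth dilution. Highest concentration tested was 620.0 µg/mL. Read-out was MIC, and MBC where determined.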

[5] = tested on: Mycobacterium tuberculosis; assay: Antitubercular activity against Mycobacterium tuberculosis H37Rv by radiometric method; format: functional
Method in brief: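 M. tuberculosis H37Rv (ATCC […], drug-susceptible) tested by the radiometric BACTEC method. MIC was judged from ΔGI against a control vial inoculated at 10⁻² dilution. MBC was also determined. Highest concentration tested was 620.0 µg/mL.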

[6] = tested on: Mycolicibacterium smegmatis; assay: Antibacterial activity against Mycobacterium smegmatis MC2 155 at 620 ug/ml by microplate dilution method; format: functional, organism-based; settings: str. MC2 155; method in brief: as §1

## O=C(/C=C/c1ccccc1)c1ccc(O)cc1O [2',4'-DIHYDROXYCHALCONE]
[1]
  MBC: 416 µM (≈ 100 µg/mL)
  MIC: 195 µM (≈ 46.9 µg/mL)
U-937
  IC50: 80.2 µM
[2]
  inhibition (INH): 99.5%
[3]
  inhibition: inactive
[4]
  MBC: 234 µM (≈ 56.3 µg/mL)
  MIC: 469 µM (≈ 113 µg/mL)
[5]
  MIC: 195 µM (≈ 46.9 µg/mL)

## O=C(/C=C/c1cccc(O)c1)c1ccc(O)cc1O
[1]
  MBC: 368 µM (≈ 94.2 µg/mL)
  MIC: 184 µM (≈ 47.1 µg/mL)
U-937
  IC50: 415 µM
[2]
  inhibition (INH): 99.5%
[3]
  inhibition: inactive
[5]
  MIC: 417 µM (≈ 107 µg/mL)
[6]
  MIC: inactive

## NNC(=O)c1ccncc1 [ISONIAZID]
[1]
  MIC: 2.9 µM (≈ 0.398 µg/mL)
[5]
  MIC: 1.4 µM (≈ 0.192 µg/mL)

## COc1c(O)ccc(C(=O)/C=C/c2cccc(O)c2)c1O
U-937
  IC50: 333 µM

## O=C1C[C@@H](c2ccccc2O)Oc2cc(O)cc(O)c21
[1]
  MBC: 735 µM (≈ 200 µg/mL)
  MIC: 368 µM (≈ 100 µg/mL)
U-937
  IC50: 110 µM
[2]
  inhibition (INH): 99.5%
[3]
  inhibition: inactive
[4]
  MBC: 441 µM (≈ 120 µg/mL)
  MIC: 110 µM (≈ 30 µg/mL)
[5]
  MIC: 368 µM (≈ 100 µg/mL)

## O=C(O)c1cn(C2CC2)c2cc(N3CCNCC3)c(F)cc2c1=O [CIPROFLOXACIN]
[4]
  MBC: 2.2 µM (≈ 0.729 µg/mL)
  MIC: 1.5 µM (≈ 0.497 µg/mL)

## COc1cccc2c1C(=O)c1c(O)c3c(c(O)c1C2=O)C[C@@](O)(C(=O)CO)C[C@@H]3O[C@H]1C[C@H](N)[C@H](O)[C@H](C)O1 [DOXORUBICIN]
U-937
  IC50: 1.1 µM
